Source: ChEMBL document CHEMBL3525900, “Pharmacokinetics, distribution, and metabolism of [14C]sunitinib in rats, monkeys, and humans” (Drug Metab Dispos, 2012)

Key:
Rattus norvegicus = assay: AUC (0 to infinity) as total radioactivity in female Sprague-Dawley rat plasma at 5 mg/kg, iv administered as single dose by LC/MS/MS analysis; assay type: ADME, organism-based; parameters: dose 5 mg/kg, dosed compound name [14C]Sunitinib, route intravenous, time infinity; details: in vivo
Outline: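 Single dose of [14C]sunitinib L-malate as free base, 50 µCi/kg. IV dose was 5 mg/kg by tail vein in 5 females. Oral dose was 15 mg/kg by gavage in 3 females and 3 males. Total radioactivity was by scintillation counting. […] Cmax was read from raw data, t½ by log-linear regression, AUC by linear trapezoidal rule.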

Homo sapiens = assay: AUC (0 to infinity) as total radioactivity in human plasma at 50 mg, po administered as single dose […] by LC/MS/MS analysis; assay type: ADME, organism-based; parameters: dose 50 mg, time infinity, route oral, dosed compound name [14C]Sunitinib; details: in vivo
Outline: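 Open-label phase I study in 8 subjects given one 50 mg oral dose of [14C]sunitinib (100 µCi). Plasma total radioactivity was counted by scintillation on triplicate 0.25 mL aliquots. Sunitinib was quantified by LC-MS-MS. Noncompartmental analysis: Cmax read directly, terminal t½ = ln(2)/slope of the log-concentration regression, AUC by linear trapezoidal rule to the last detectable concentration.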

[1] = Drug concentration in male albino rat testis assessed as radioactivity per gram of tissue at 20 mg/kg administered as single dose via gastric gavage measured after 72 hrs by autoradiographic analysis; assay type: ADME, organism-based; parameters: dose 20 mg/kg, dosed compound name [14C]Sunitinib; details: in vivo, po
Adrenal [2] = assay: Drug concentration in male albino rat adrenal assessed as radioactivity per gram of tissue at 20 mg/kg administered as single dose via gastric gavage measured after 168 hrs by autoradiographic analysis; assay type: ADME, organism-based; parameters: dose 20 mg/kg, dosed compound name [14C]Sunitinib; details: in vivo, po
Kidney = assay: Drug concentration in male Lister Hooded pigmented rat kidney assessed as radioactivity per gram of tissue at 20 mg/kg administered as single dose via gastric gavage measured after 72 hrs by autoradiographic analysis; assay type: ADME, organism-based; parameters: dose 20 mg/kg, dosed compound name [14C]Sunitinib; details: in vivo, po
Lung = assay: Drug concentration in male Lister Hooded pigmented rat lung assessed as radioactivity per gram of tissue at 20 mg/kg administered as single dose via gastric gavage measured after 24 hrs by autoradiographic analysis; assay type: ADME, organism-based; parameters: dose 20 mg/kg, dosed compound name [14C]Sunitinib; details: in vivo, po
[3] = Drug concentration in male albino rat lymph node assessed as radioactivity per gram of tissue at 20 mg/kg administered as single dose via gastric gavage measured after 3 hrs by autoradiographic analysis; assay type: ADME, organism-based; parameters: dose 20 mg/kg, dosed compound name [14C]Sunitinib; details: in vivo, po
Zone of skin [4] = assay: Drug concentration in female albino rat abdomen skin assessed as radioactivity per gram of tissue at 20 mg/kg administered as single dose via gastric gavage measured after 6 hrs by autoradiographic analysis; assay type: ADME, organism-based; parameters: dose 20 mg/kg, dosed compound name [14C]Sunitinib; details: in vivo, po
Outline: (§1)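 Sprague Dawley (albino) rats, ca 7-8 weeks old, received a single gastric-gavage dose of [14C]sunitinib L-malate at 20 mg/kg (15 mg freebase/kg, 100 µCi/kg). One animal per sex killed by CO2 at 3, 6, 24, 72 and 168 h, then frozen in CO2/hexane. 30 µm sagittal sections were cut and freeze-dried. Radioactivity per gram quantified by whole-body autoradiography using regression against standards. LOQ 0.04–0.06 µg freebase equiv/g.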

Large intestine = assay: Drug concentration in male Lister Hooded pigmented rat large intestine assessed as radioactivity per gram of tissue at 20 mg/kg administered as single dose via gastric gavage measured after 168 hrs by autoradiographic analysis; assay type: ADME, organism-based; parameters: dose 20 mg/kg, dosed compound name [14C]Sunitinib; details: in vivo, po
[5] = Drug concentration in male Lister Hooded pigmented rat preputial gland assessed as radioactivity per gram of tissue at 20 mg/kg administered as single dose via gastric gavage measured after 168 hrs by autoradiographic analysis; assay type: ADME, organism-based; parameters: dose 20 mg/kg, dosed compound name [14C]Sunitinib; details: in vivo, po
[6] = Drug concentration in male Lister Hooded pigmented rat skeletal muscle assessed as radioactivity per gram of tissue at 20 mg/kg administered as single dose via gastric gavage measured after 168 hrs by autoradiographic analysis; assay type: ADME, organism-based; parameters: dose 20 mg/kg, dosed compound name [14C]Sunitinib; details: in vivo, po
Small intestine = assay: Drug concentration in male Lister Hooded pigmented rat small intestine assessed as radioactivity per gram of tissue at 20 mg/kg administered as single dose via gastric gavage measured after 168 hrs by autoradiographic analysis; assay type: ADME, organism-based; parameters: dose 20 mg/kg, dosed compound name [14C]Sunitinib; details: in vivo, po
Stomach = assay: Drug concentration in male Lister Hooded pigmented rat stomach assessed as radioactivity per gram of tissue at 20 mg/kg administered as single dose via gastric gavage measured after 168 hrs by autoradiographic analysis; assay type: ADME, organism-based; parameters: dose 20 mg/kg, dosed compound name [14C]Sunitinib; details: in vivo, po
Spinal cord = assay: Drug concentration in female albino rat spinal cord assessed as radioactivity per gram of tissue at 20 mg/kg administered as single dose via gastric gavage measured after 3 hrs by autoradiographic analysis; assay type: ADME, organism-based; parameters: dose 20 mg/kg, dosed compound name [14C]Sunitinib; details: in vivo, po
Adrenal [7] = assay: Drug concentration in male Lister Hooded pigmented rat adrenal assessed as radioactivity per gram of tissue at 20 mg/kg administered as single dose via gastric gavage measured after 336 hrs by autoradiographic analysis; assay type: ADME, organism-based; parameters: dose 20 mg/kg, dosed compound name [14C]Sunitinib; details: in vivo, po
Zone of skin [8] = assay: Drug concentration in male Lister Hooded pigmented rat abdomen skin assessed as radioactivity per gram of tissue at 20 mg/kg administered as single dose via gastric gavage measured after 336 hrs by autoradiographic analysis; assay type: ADME, organism-based; parameters: dose 20 mg/kg, dosed compound name [14C]Sunitinib; details: in vivo, po
Adrenal [9] = assay: Drug concentration in female albino rat adrenal assessed as radioactivity per gram of tissue at 20 mg/kg administered as single dose via gastric gavage measured after 3 hrs by autoradiographic analysis; assay type: ADME, organism-based; parameters: dose 20 mg/kg, dosed compound name [14C]Sunitinib; details: in vivo, po; outline: as §1
[10] = Drug concentration in female albino rat bladder assessed as radioactivity per gram of tissue at 20 mg/kg administered as single dose via gastric gavage measured after 3 hrs by autoradiographic analysis; assay type: ADME, organism-based, Urinary bladder; parameters: dose 20 mg/kg, dosed compound name [14C]Sunitinib; details: in vivo, po; outline: as §1
[11] = Drug concentration in male albino rat brown fat assessed as radioactivity per gram of tissue at 20 mg/kg administered as single dose via gastric gavage measured after 3 hrs by autoradiographic analysis; assay type: ADME, organism-based, Brown adipose tissue; parameters: dose 20 mg/kg, dosed compound name [14C]Sunitinib; details: in vivo, po
[12] = Drug concentration in male Lister Hooded pigmented rat bone marrow assessed as radioactivity per gram of tissue at 20 mg/kg administered as single dose via gastric gavage measured after 168 hrs by autoradiographic analysis; assay type: ADME, organism-based; parameters: dose 20 mg/kg, dosed compound name [14C]Sunitinib; details: in vivo, po
Heart = assay: Drug concentration in female Lister Hooded pigmented rat heart assessed as radioactivity per gram of tissue at 20 mg/kg administered as single dose via gastric gavage measured after 24 hrs by autoradiographic analysis; assay type: ADME, organism-based; parameters: dose 20 mg/kg, dosed compound name [14C]Sunitinib; details: in vivo, po
Outline: (§2)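 Lister Hooded (pigmented) rats, ca 7-8 weeks old, acclimated 7 days, given [14C]sunitinib L-malate by gastric gavage at 20 mg/kg (15 mg freebase/kg, 100 µCi/kg). One male and one female killed by CO2 at 24, 72, 168 and 336 h. Carcasses frozen in solid CO2/hexane and embedded in frozen cellulose. 30 µm sagittal cryosections were freeze-dried. Tissue radioactivity measured by quantitative whole-body autoradiography against calibration standards, with background subtracted.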

[13] = Drug concentration in male albino rat preputial gland assessed as radioactivity per gram of tissue at 20 mg/kg administered as single dose via gastric gavage measured after 24 hrs by autoradiographic analysis; assay type: ADME, organism-based; parameters: dose 20 mg/kg, dosed compound name [14C]Sunitinib; details: in vivo, po
[14] = Drug concentration in female Lister Hooded pigmented rat lachrymal gland assessed as radioactivity per gram of tissue at 20 mg/kg administered as single dose via gastric gavage measured after 24 hrs by autoradiographic analysis; assay type: ADME, organism-based; parameters: dose 20 mg/kg, dosed compound name [14C]Sunitinib; details: in vivo, po; outline: as §2
Blood = assay: Drug concentration in female albino rat blood assessed as radioactivity per gram of tissue at 20 mg/kg administered as single dose via gastric gavage measured after 24 hrs by autoradiographic analysis; assay type: ADME, organism-based; parameters: dose 20 mg/kg, dosed compound name [14C]Sunitinib; details: in vivo, po; outline: as §1
Spleen = assay: Drug concentration in female Lister Hooded pigmented rat spleen assessed as radioactivity per gram of tissue at 20 mg/kg administered as single dose via gastric gavage measured after 24 hrs by autoradiographic analysis; assay type: ADME, organism-based; parameters: dose 20 mg/kg, dosed compound name [14C]Sunitinib; details: in vivo, po; outline: as §2

CCN(CC)CCNC(=O)c1c(C)[nH]c(/[14CH]=C2\C(=O)Nc3ccc(F)cc32)c1C.O=C(O)C[C@H](O)C(=O)O
AUC (Rattus norvegicus): 17427 ng.Eq.hr/ml
AUC (Homo sapiens): 2537.1 ng.Eq.hr/ml
Radiolabel recovery [1]: 0.39 ugequiv
Radiolabel recovery (Adrenal [2]): 0.31 ugequiv
Radiolabel recovery (Kidney): 0.26 ugequiv
Radiolabel recovery (Lung): 1.55 ugequiv
Radiolabel recovery [3]: 8.86 ugequiv
Radiolabel recovery (Zone of skin [4]): 4.73 ugequiv
Radiolabel recovery (Large intestine): 0.06 ugequiv
Radiolabel recovery [5]: 0.06 ugequiv
Radiolabel recovery [6]: 0.06 ugequiv
Radiolabel recovery (Small intestine): 0.06 ugequiv
Radiolabel recovery (Stomach): 0.06 ugequiv
Radiolabel recovery (Spinal cord): 0.28 ugequiv
Radiolabel recovery (Adrenal [7]): 0.16 ugequiv
Radiolabel recovery (Zone of skin [8]): 0.3 ugequiv
Radiolabel recovery (Adrenal [9]): 29.98 ugequiv
Radiolabel recovery [10]: 3.73 ugequiv
Radiolabel recovery [11]: 8.47 ugequiv
Radiolabel recovery [12]: 0.06 ugequiv
Radiolabel recovery (Heart): 0.47 ugequiv
Radiolabel recovery [13]: 13.66 ugequiv
Radiolabel recovery [14]: 2.05 ugequiv
Radiolabel recovery (Blood): 0.19 ugequiv
Radiolabel recovery (Spleen): 2.79 ugequiv
